Results: ChEMBL document CHEMBL4304816, “A Novel Biphenyl-based Chemotype of Retinoid X Receptor Ligands Enables Subtype and Heterodimer Preferences” (ACS Med Chem Lett, 2019)
Blank lines part the entries; values can stand above or below the molecule they belong to. Calls of active or inactive are those of the source. The rule behind the calls is not given here.

Tests used:
Assay type in all cases: cell-based
[1] = Agonist activity at full-length human RXR/LXR expressed in HEK293T cells at 20 uM after 14 to 16 hrs by dual-glo luciferase reporter gene assay relative to untreated control; details: HEK-293T, read-out: Activity
Outline: (§1)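 RXR:LXR or RXR:PPARγ heterodimer reporter assay with test compound alone. Activation expressed relative to 0.1% DMSO vehicle. Three independent experiments, each in duplicate; mean reported.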

[2] = target: T1, Peroxisome proliferator-activated receptor alpha (Homo sapiens) (UniProt Q07869); test: Agonist activity at Gal4-LBD fused PPARalpha (unknown origin) expressed in HEK293T cells at 20 uM after 14 to 16 hrs by dual-Glo luciferase assay
T1 sequence (whole entry): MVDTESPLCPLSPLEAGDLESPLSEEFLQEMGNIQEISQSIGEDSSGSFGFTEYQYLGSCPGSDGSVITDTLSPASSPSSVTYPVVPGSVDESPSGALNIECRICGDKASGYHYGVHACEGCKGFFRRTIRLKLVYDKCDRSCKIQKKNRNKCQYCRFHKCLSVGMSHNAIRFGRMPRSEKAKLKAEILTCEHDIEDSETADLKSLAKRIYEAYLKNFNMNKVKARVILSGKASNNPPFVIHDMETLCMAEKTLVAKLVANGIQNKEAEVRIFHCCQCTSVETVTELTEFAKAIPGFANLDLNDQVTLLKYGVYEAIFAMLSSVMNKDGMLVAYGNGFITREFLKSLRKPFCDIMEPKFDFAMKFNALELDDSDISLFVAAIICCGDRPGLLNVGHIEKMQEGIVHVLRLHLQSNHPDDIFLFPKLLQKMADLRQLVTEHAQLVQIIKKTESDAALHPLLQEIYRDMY
Outline: (§2)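 Gal4-hybrid reporter gene selectivity panel of related nuclear receptors (PPARα/β/γ, RARα/β/γ) in HEK293T cells. Activity is read as mean fold activation versus 0.1% DMSO vehicle, n ≥ 2.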

[3] = target: T2, Peroxisome proliferator-activated receptor gamma (Homo sapiens) (UniProt P37231); test: Agonist activity at Gal4-LBD fused PPARgamma (unknown origin) expressed in HEK293T cells at 20 uM after 14 to 16 hrs by dual-Glo luciferase assay; outline: as §2
T2 sequence (whole entry): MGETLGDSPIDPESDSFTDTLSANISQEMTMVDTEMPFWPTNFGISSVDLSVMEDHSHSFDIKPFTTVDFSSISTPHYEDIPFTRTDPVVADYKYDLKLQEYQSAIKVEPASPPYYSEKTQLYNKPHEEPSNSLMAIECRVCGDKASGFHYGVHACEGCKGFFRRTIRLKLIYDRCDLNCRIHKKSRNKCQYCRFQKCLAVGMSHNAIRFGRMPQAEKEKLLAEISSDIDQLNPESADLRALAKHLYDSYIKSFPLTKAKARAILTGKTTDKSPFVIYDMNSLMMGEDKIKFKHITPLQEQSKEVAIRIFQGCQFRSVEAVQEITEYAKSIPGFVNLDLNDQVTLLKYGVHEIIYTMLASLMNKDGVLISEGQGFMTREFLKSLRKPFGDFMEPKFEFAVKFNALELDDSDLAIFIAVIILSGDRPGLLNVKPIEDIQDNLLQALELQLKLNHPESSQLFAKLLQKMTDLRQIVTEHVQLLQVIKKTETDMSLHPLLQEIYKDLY

[4] = target: T3, Retinoic acid receptor RXR-gamma (Homo sapiens) (UniProt P48443); test: Agonist activity at Gal4-LBD fused RXRgamma (unknown origin) expressed in HEK293T cells at 20 uM after 14 to 16 hrs by dual-Glo luciferase assay
T3 sequence (whole entry): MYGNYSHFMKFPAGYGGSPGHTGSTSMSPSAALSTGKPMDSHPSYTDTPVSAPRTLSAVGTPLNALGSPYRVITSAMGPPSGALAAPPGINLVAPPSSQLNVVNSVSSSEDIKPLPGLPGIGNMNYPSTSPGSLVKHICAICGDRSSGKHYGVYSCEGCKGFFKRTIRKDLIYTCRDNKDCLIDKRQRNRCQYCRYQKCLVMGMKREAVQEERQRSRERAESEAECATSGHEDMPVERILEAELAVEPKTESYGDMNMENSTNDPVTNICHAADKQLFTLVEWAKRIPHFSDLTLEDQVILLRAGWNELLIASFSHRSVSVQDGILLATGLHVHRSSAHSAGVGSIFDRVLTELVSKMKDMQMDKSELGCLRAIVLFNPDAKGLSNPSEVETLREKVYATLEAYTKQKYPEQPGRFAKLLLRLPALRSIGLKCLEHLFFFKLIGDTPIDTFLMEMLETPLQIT

[5] = target: T4, Retinoic acid receptor RXR-beta (Homo sapiens) (UniProt P28702); test: Agonist activity at Gal4-LBD fused RXRbeta (unknown origin) expressed in HEK293T cells assessed as fold activation at 10 uM after 14 to 16 hrs by dual-Glo luciferase assay relative to untreated control
T4 sequence (whole entry): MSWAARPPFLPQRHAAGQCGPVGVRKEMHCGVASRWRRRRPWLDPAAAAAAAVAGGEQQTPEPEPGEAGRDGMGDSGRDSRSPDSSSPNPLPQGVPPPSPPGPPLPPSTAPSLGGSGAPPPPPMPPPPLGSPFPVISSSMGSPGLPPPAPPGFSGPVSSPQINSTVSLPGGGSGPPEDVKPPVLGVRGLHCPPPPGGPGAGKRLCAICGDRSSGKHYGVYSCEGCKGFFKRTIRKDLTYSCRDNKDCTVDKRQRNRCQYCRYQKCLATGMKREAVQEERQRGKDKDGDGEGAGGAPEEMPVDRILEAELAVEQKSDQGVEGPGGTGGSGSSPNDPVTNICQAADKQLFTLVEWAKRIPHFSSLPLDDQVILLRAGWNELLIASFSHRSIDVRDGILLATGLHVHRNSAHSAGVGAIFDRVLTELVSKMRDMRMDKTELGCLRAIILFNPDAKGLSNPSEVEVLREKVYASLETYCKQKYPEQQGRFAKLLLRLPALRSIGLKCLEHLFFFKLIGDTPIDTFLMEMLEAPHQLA
Outline: (§3)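 Gal4-hybrid RXRα/β/γ reporter gene assays in HEK293T cells. Fold activation is the maximal fold activation versus 0.1% DMSO.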

[6] = target: T3, Retinoic acid receptor RXR-gamma (Homo sapiens); test: Agonist activity at Gal4-LBD fused RXRgamma (unknown origin) expressed in HEK293T cells assessed as fold activation at 10 uM after 14 to 16 hrs by dual-Glo luciferase assay relative to untreated control; outline: as §3
[7] = Agonist activity at full-length human RXR/LXR expressed in HEK293T cells at 10 uM after 14 to 16 hrs by dual-glo luciferase reporter gene assay relative to untreated control; details: HEK-293T, read-out: Activity; outline: as §1

Activity [2]: Active
Activity [3]: Active
Activity [4]: inactive
SMILES: Cc1cc(-c2ccc(C(=O)O)cc2)cc(C(C)(C)C)c1
activity at 20 µM [1]: 87%

fold change (FC) [5]: 31
fold change (FC) [6]: 1
SMILES: Cc1cc(-c2cc(C(C)(C)C)cc(C(C)(C)C)c2)ccc1C(=O)O

SMILES: Cc1cc(-c2cc(C(F)(F)F)cc(C(F)(F)F)c2)ccc1CC(=O)O
activity at 10 µM [7]: 63%
